Converted amounts (≈) assume the structure as drawn.
Columns and labels:
Mus musculus [1] = experiment: Antiinflammatory activity against carrageenan-induced hind paw oedema in mouse assessed as inhibition of swelling thickness at 50 mg/kg, po after 90 mins; type: functional; details: 1.5 h
In short: (§1)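 Fasted mice (n = 5–6) were dosed orally with the sample in 0.5% CMC/water. One hour later, carrageenan (0.5 mg/25 µl in 154 mM saline) was injected subplantar into the right hind paw. The right-minus-left footpad thickness difference was measured with dial gauge callipers every 90 min over 6 h. Inhibition % is calculated versus vehicle control; mean ± SEM, Student's t test.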

Enterococcus faecalis = experiment: Antibacterial activity against Enterococcus faecalis ATCC 29212 after 24 hrs by broth microdilution test; type: functional; details: ATCC 29212, 24 h
In short: (§2)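 NCCLS broth microdilution in Mueller-Hinton broth with an inoculum of 5 × 10^5 cfu/mL. Compounds were dissolved in DMSO, diluted in sterile water, and tested as twofold dilutions from 512 to 0.5 µg/mL. Plates were incubated at 35 °C for 24 h. MIC is the lowest concentration preventing visible growth.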

Mus musculus [2] = experiment: Antiinflammatory activity against carrageenan-induced hind paw oedema in mouse assessed as swelling thickness at 100 mg/kg, po after 180 mins; type: functional; in short: as §1
Mus musculus [3] = experiment: Antiinflammatory activity against carrageenan-induced hind paw oedema in mouse assessed as swelling thickness at 50 mg/kg, po after 360 mins; type: functional; in short: as §1
Mus musculus [4] = experiment: Antiinflammatory activity against carrageenan-induced hind paw oedema in mouse assessed as inhibition of swelling thickness at 200 mg/kg, po after 180 mins; type: functional; details: 3 h; in short: as §1
Mus musculus [5] = experiment: Antiinflammatory activity against carrageenan-induced hind paw oedema in mouse assessed as inhibition of swelling thickness at 200 mg/kg, po after 270 mins; type: functional; details: 4.5 h; in short: as §1
Mus musculus [6] = experiment: Antiinflammatory activity against carrageenan-induced hind paw oedema in mouse assessed as swelling thickness at 200 mg/kg, po after 360 mins; type: functional; in short: as §1
Escherichia coli = experiment: Antibacterial activity against Escherichia coli ATCC 25922 after 24 hrs by broth microdilution test; type: functional; details: ATCC 25922, 24 h; in short: as §2
Mus musculus [7] = experiment: Antiinflammatory activity against carrageenan-induced hind paw oedema in mouse assessed as swelling thickness at 50 mg/kg, po after 180 mins; type: functional; in short: as §1
Mus musculus [8] = experiment: Antiinflammatory activity against carrageenan-induced hind paw oedema in mouse assessed as inhibition of swelling thickness at 100 mg/kg, po after 90 mins; type: functional; details: 1.5 h; in short: as §1
Mus musculus [9] = experiment: Antiinflammatory activity against carrageenan-induced hind paw oedema in mouse assessed as inhibition of swelling thickness at 100 mg/kg, po after 360 mins; type: functional; details: 6 h; in short: as §1
Mus musculus [10] = experiment: Analgesic activity in mouse assessed as inhibition of hind paw lick at 100 mg/kg, ip by hot plate test; type: functional; details: route intraperitoneal
Pseudomonas aeruginosa = experiment: Antibacterial activity against Pseudomonas aeruginosa ATCC 27853 after 24 hrs by broth microdilution test; type: functional; details: ATCC 27853, 24 h; in short: as §2
Candida albicans = experiment: Antifungal activity against Candida albicans ATCC 90028 after 48 hrs by broth microdilution test; type: functional; details: ATCC 90028, 48 h
In short: (§3)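 Yeasts tested by NCCLS M27-A broth microdilution in RPMI 1640 (with L-glutamine, without sodium bicarbonate) with an inoculum of 0.5–2.5 × 10^3 cfu/mL. Compounds were prepared from DMSO solution diluted in water as twofold dilutions from 512 to 0.5 µg/mL. Plates were incubated at 35 °C for 48 h. MIC is the lowest concentration giving no visible growth.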

Mus musculus [11] = experiment: Analgesic activity in mouse assessed as inhibition of acetic acid induced-abdominal writhing at 100 mg/kg, ip by Koster test; type: functional; details: Abdomen, route intraperitoneal
Mus musculus [12] = experiment: Toxicity in mouse assessed as ulceration effect at 200 mg/kg; type: functional, organism-based; design: dose 200 mg/kg
In short: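 Mice given 200 mg/kg orally in the carrageenan oedema study were killed under deep ether anaesthesia 6 h after treatment. Stomachs were opened along the greater curvature and examined under a dissecting microscope for lesions or bleeding. Result is expressed as the ratio of ulcerated animals per group.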

Pichia kudriavzevii = experiment: Antifungal activity against Candida krusei ATCC 6258 after 48 hrs by broth microdilution test; type: functional; details: ATCC 6258, 48 h; in short: as §3
Mus musculus [13] = experiment: Antiinflammatory activity against carrageenan-induced hind paw oedema in mouse assessed as swelling thickness at 100 mg/kg, po after 270 mins; type: functional; in short: as §1
Staphylococcus aureus = experiment: Antibacterial activity against Staphylococcus aureus ATCC 29213 after 24 hrs by broth microdilution test; type: functional; details: ATCC 29213, 24 h; in short: as §2
Mus musculus [14] = experiment: Antiinflammatory activity against carrageenan-induced hind paw oedema in mouse assessed as swelling thickness at 50 mg/kg, po after 270 mins; type: functional; in short: as §1
Mus musculus [15] = experiment: Antiinflammatory activity against carrageenan-induced hind paw oedema in mouse assessed as inhibition of swelling thickness at 200 mg/kg, po after 90 mins; type: functional; details: 1.5 h; in short: as §1
Candida parapsilosis = experiment: Antifungal activity against Candida parapsilosis ATCC 22019 after 48 hrs by broth microdilution test; type: functional; details: Lodderomyces parapsilosis, ATCC 22019, 48 h; in short: as §3
Mus musculus [16] = species: Mus musculus; experiment: animal or person; details: ip, read-out: Inhibition
Mus musculus [17] = experiment: Antiinflammatory activity against carrageenan-induced hind paw oedema in mouse assessed as swelling thickness at 100 mg/kg, po after 360 mins; type: functional; in short: as §1
Mus musculus [18] = experiment: Antiinflammatory activity against carrageenan-induced hind paw oedema in mouse assessed as inhibition of swelling thickness at 200 mg/kg, po after 360 mins; type: functional; details: 6 h; in short: as §1
Mus musculus [19] = experiment: Antiinflammatory activity against carrageenan-induced hind paw oedema in mouse assessed as swelling thickness at 50 mg/kg, po after 90 mins; type: functional; in short: as §1
Mus musculus [20] = experiment: Antiinflammatory activity against carrageenan-induced hind paw oedema in mouse assessed as inhibition of swelling thickness at 100 mg/kg, po after 180 mins; type: functional; details: 3 h; in short: as §1
Mus musculus [21] = experiment: Antiinflammatory activity against carrageenan-induced hind paw oedema in mouse assessed as swelling thickness at 200 mg/kg, po after 270 mins; type: functional; in short: as §1
Mus musculus [22] = experiment: Antiinflammatory activity against carrageenan-induced hind paw oedema in mouse assessed as inhibition of swelling thickness at 10 mg/kg, po after 360 mins; type: functional; details: 6 h; in short: as §1
Mus musculus [23] = experiment: Antiinflammatory activity against carrageenan-induced hind paw oedema in mouse assessed as inhibition of swelling thickness at 10 mg/kg, po after 270 mins; type: functional; details: 4.5 h; in short: as §1
Mus musculus [24] = species: Mus musculus; experiment: animal or person; details: po, 1.5 h, read-out: Inhibition
Mus musculus [25] = experiment: Antiinflammatory activity against carrageenan-induced hind paw oedema in mouse assessed as inhibition of swelling thickness at 10 mg/kg, po after 180 mins; type: functional; details: 3 h; in short: as §1
Mus musculus [26] = experiment: Analgesic activity in mouse assessed as inhibition of acetic acid induced-abdominal writhing at 200 mg/kg, ip by Koster test; type: functional; details: Abdomen, route intraperitoneal
Mus musculus [27] = experiment: Antiinflammatory activity against carrageenan-induced hind paw oedema in mouse assessed as inhibition of swelling thickness at 100 mg/kg, po after 270 mins; type: functional; details: 4.5 h; in short: as §1

| Structure (SMILES) | inhibition in vivo at 50 mg/kg (Mus musculus [1]) | MIC (Enterococcus faecalis) | Activity (Mus musculus [3]) | inhibition in vivo at 200 mg/kg (Mus musculus [4]) | inhibition in vivo at 200 mg/kg (Mus musculus [5]) | Activity (Mus musculus [6]) | MIC (Escherichia coli) | Activity (Mus musculus [7]) | inhibition in vivo at 100 mg/kg (Mus musculus [8]) | inhibition in vivo at 100 mg/kg (Mus musculus [9]) | inhibition in vivo at 100 mg/kg (Mus musculus [10]) | MIC (Pseudomonas aeruginosa) | MIC (Candida albicans) | inhibition in vivo at 100 mg/kg (Mus musculus [11]) | MIC (Pichia kudriavzevii) | Activity (Mus musculus [13]) | MIC (Staphylococcus aureus) | Activity (Mus musculus [14]) | inhibition in vivo at 200 mg/kg (Mus musculus [15]) | MIC (Candida parapsilosis) | other results |
| --- | --- | --- | --- | --- | --- | --- | --- | --- | --- | --- | --- | --- | --- | --- | --- | --- | --- | --- | --- | --- | --- |
| COc1ccc(/C=N/NC(=O)Cn2c(=O)oc3ccc(C)cc32)cc1 | 19.5% | 128 µg/mL (≈ 377 µM) | 87.2% | 65.2% | 38.3% | 86.2% | 512 µg/mL (≈ 1510 µM) | 82.3% | 82.4% | 17.5% | 27.5% | 256 µg/mL (≈ 754 µM) | 128 µg/mL (≈ 377 µM) | 65.7% | 128 µg/mL (≈ 377 µM) | 95.4% | 256 µg/mL (≈ 754 µM) | 108.8% | 87.9% | 512 µg/mL (≈ 1510 µM) | Activity (Mus musculus [2]): 100.8%; Activity (Mus musculus [12]): Toxic |
| CN1CC[C@]23c4c5ccc(O)c4O[C@H]2[C@@H](O)C=C[C@H]3[C@H]1C5 [MORPHINE] | – | – | – | – | – | – | – | – | – | – | – | – | – | – | – | – | – | – | – | – | inhibition in vivo at 10 mg/kg (Mus musculus [16]): 50.7% |
| CCn1c(Cn2c(=O)oc3ccc(C)cc32)n[nH]c1=S | – | 512 µg/mL (≈ 1760 µM) | 146.7% | 31.8% | 25.9% | – | 512 µg/mL (≈ 1760 µM) | 91.1% | 57.1% | – | 36.2% | 256 µg/mL (≈ 882 µM) | 512 µg/mL (≈ 1760 µM) | 43.5% | 256 µg/mL (≈ 882 µM) | 117.6% | 512 µg/mL (≈ 1760 µM) | 147.3% | 56.5% | 256 µg/mL (≈ 882 µM) | Activity (Mus musculus [2]): 95.9%; Activity (Mus musculus [17]): 87.1%; inhibition in vivo at 200 mg/kg (Mus musculus [18]): 19.7%; Activity (Mus musculus [12]): Not toxic; Activity (Mus musculus [19]): 82.9% |
| Cc1ccc(/C=N/NC(=O)Cn2c(=O)oc3ccc(C)cc32)cc1 | – | 256 µg/mL (≈ 792 µM) | 98% | 33.3% | – | 83.6% | 128 µg/mL (≈ 396 µM) | 86.8% | 69.7% | 12.6% | 52.9% | 256 µg/mL (≈ 792 µM) | 128 µg/mL (≈ 396 µM) | 77.8% | 128 µg/mL (≈ 396 µM) | 92% | 512 µg/mL (≈ 1580 µM) | 103.8% | 17.1% | 128 µg/mL (≈ 396 µM) | inhibition in vivo at 100 mg/kg (Mus musculus [20]): 9.4%; Activity (Mus musculus [21]): 89.1%; Activity (Mus musculus [19]): 73.8% |
| COc1ccc2c(c1)c(CC(=O)O)c(C)n2C(=O)c1ccc(Cl)cc1 [INDOMETHACIN] | – | – | – | – | – | – | – | – | – | – | – | – | – | – | – | – | – | – | – | – | inhibition in vivo at 10 mg/kg (Mus musculus [22]): 41.6%; inhibition in vivo at 10 mg/kg (Mus musculus [23]): 46.3%; inhibition in vivo at 10 mg/kg (Mus musculus [24]): 42%; inhibition in vivo at 10 mg/kg (Mus musculus [25]): 43% |
| CC(=O)Oc1ccccc1C(=O)O [ASPIRIN] | – | – | – | – | – | – | – | – | – | – | – | – | – | – | – | – | – | – | – | – | inhibition in vivo at 200 mg/kg (Mus musculus [26]): 65.7% |
| Cc1ccc2oc(=O)n(CC(=O)N/N=C/c3ccc(Br)cc3)c2c1 | 1.9% | > 512 µg/mL | 83% | 46.9% | 11.1% | 84.4% | > 512 µg/mL | 94.6% | 44.4% | 19.1% | 20.3% | > 512 µg/mL | 64 µg/mL (≈ 165 µM) | 72.6% | 256 µg/mL (≈ 659 µM) | 92% | > 512 µg/mL | 95.9% | – | 128 µg/mL (≈ 330 µM) | inhibition in vivo at 100 mg/kg (Mus musculus [20]): 43.7%; Activity (Mus musculus [12]): Toxic |
| CCNc1nnc(Cn2c(=O)oc3ccc(C)cc32)s1 | 7.9% | > 512 µg/mL | 94% | 71.3% | 45.4% | – | 512 µg/mL (≈ 1760 µM) | 90.1% | 84.8% | – | 25.4% | 512 µg/mL (≈ 1760 µM) | 512 µg/mL (≈ 1760 µM) | 68.5% | 512 µg/mL (≈ 1760 µM) | – | 512 µg/mL (≈ 1760 µM) | 102.8% | 85.3% | 256 µg/mL (≈ 882 µM) | inhibition in vivo at 100 mg/kg (Mus musculus [27]): 7.1%; inhibition in vivo at 100 mg/kg (Mus musculus [20]): 33.8%; inhibition in vivo at 200 mg/kg (Mus musculus [18]): 11.1% |

Reference: ChEMBL document CHEMBL1149634, “1-Acylthiosemicarbazides, 1,2,4-triazole-5(4H)-thiones, 1,3,4-thiadiazoles and hydrazones containing 5-methyl-2-benzoxazolinones: synthesis, analgesic-anti-inflammatory and antimicrobial activities” (2007)
